For eleven compounds, MIC90 results are on record in ChEMBL document CHEMBL5055637, “Novel C-3-(N-alkyl-aryl)-aminomethyl rifamycin SV derivatives exhibit activity against rifampicin-resistant Mycobacterium tuberculosis RpoBS522L strain and display a different binding mode at the RNAP β-subunit site compared to rifampicin” (2021).

Converted amounts (≈) assume the structure as drawn.

What all share (format): functional
What all share (details): time 5 day

Experiment [1] relates to Mycobacterium tuberculosis. The experiment in a line: Antitubercular activity against rifampicin resistant Mycobacterium tuberculosis HN878 harboring RpoBH455D mutant assessed as bacterial growth inhibition measured after 5 days by serial dilution method. Put shortly: (§1)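 Strains grown in Middlebrook 7H9 with OADC supplement and 0.05% w/v Tween 80. Compounds tested as 10-point 2-fold serial dilutions. Growth read as OD590 after 5 days in 7H9-OADC-Tw. Levenberg-Marquardt curve fitting gave MIC90, the concentration inhibiting growth by 90% relative to controls. Run in triplicate.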

For experiment [2], the system named is Mycobacterium tuberculosis. The experiment can be described thus: Antitubercular activity against rifampicin resistant Mycobacterium tuberculosis ATCC 35838 harboring RpoBS531L mutant assessed as bacterial growth inhibition measured after 5 days by serial dilution method. The gist of the method: as §1
Experiment [3] deals with Mycobacterium tuberculosis H37Rv. The experiment can be described thus: Antitubercular activity against rifampicin resistant Mycobacterium tuberculosis H37Rv harboring RpoBS522L mutant assessed as bacterial growth inhibition measured after 5 days by serial dilution method. The gist of the method:
as §1

On to `CO[C@H]1/C=C/O[C@@]2(C)Oc3c(C)c(O)c4c(O)c(c(CN5CCN(CCO)CC5)c(O)c4c3C2=O)NC(=O)/C(C)=C\C=C\[C@H](C)[C@H](O)[C@@H](C)[C@@H](O)[C@@H](C)[C@H](OC(C)=O)[C@@H]1C`, for which the MIC90 was more than 20 µM in experiment [1], more than 20 µM in experiment [2] and 4.7 µM (≈ 3.95 µg/mL) in experiment [3].
In the case of `CO[C@H]1/C=C/O[C@@]2(C)Oc3c(C)c(O)c4c(O)c(c(CNCc5ccc(S(C)(=O)=O)cc5)c(O)c4c3C2=O)NC(=O)/C(C)=C\C=C\[C@H](C)[C@H](O)[C@@H](C)[C@@H](O)[C@@H](C)[C@H](OC(C)=O)[C@@H]1C`, the MIC90 in experiment [1] was more than 20 µM; in experiment [2], more than 20 µM; in experiment [3], 3.2 µM (≈ 2.86 µg/mL).
For `CO[C@H]1/C=C/O[C@@]2(C)Oc3c(C)c(O)c4c(O)c(c(CNCc5ccncc5)c(O)c4c3C2=O)NC(=O)/C(C)=C\C=C\[C@H](C)[C@H](O)[C@@H](C)[C@@H](O)[C@@H](C)[C@H](OC(C)=O)[C@@H]1C`, the figures for the MIC90 in experiment [1], in experiment [2] and in experiment [3] were more than 20 µM, more than 20 µM and 6.7 µM (≈ 5.48 µg/mL), respectively.
As for `CO[C@H]1/C=C/O[C@@]2(C)Oc3c(C)c(O)c4c(O)c(c(CNCc5ccccc5)c(O)c4c3C2=O)NC(=O)/C(C)=C\C=C\[C@H](C)[C@H](O)[C@@H](C)[C@@H](O)[C@@H](C)[C@H](OC(C)=O)[C@@H]1C`, the figures for the MIC90 in experiment [1], in experiment [2] and in experiment [3] were 9.9 µM (≈ 8.09 µg/mL), more than 20 µM and 12 µM (≈ 9.8 µg/mL), respectively.
On to `CO[C@H]1/C=C/O[C@@]2(C)Oc3c(C)c(O)c4c(O)c(c(CNCc5cccs5)c(O)c4c3C2=O)NC(=O)/C(C)=C\C=C\[C@H](C)[C@H](O)[C@@H](C)[C@@H](O)[C@@H](C)[C@H](OC(C)=O)[C@@H]1C`, for which the MIC90 in experiment [1] was 14 µM (≈ 11.5 µg/mL); in experiment [2], more than 20 µM; in experiment [3] it was 8 µM (≈ 6.58 µg/mL).
For the compound `CO[C@H]1/C=C/O[C@@]2(C)Oc3c(C)c(O)c4c(O)c(c(CNCc5ccco5)c(O)c4c3C2=O)NC(=O)/C(C)=C\C=C\[C@H](C)[C@H](O)[C@@H](C)[C@@H](O)[C@@H](C)[C@H](OC(C)=O)[C@@H]1C`, the MIC90 in experiment [1] was 16 µM (≈ 12.9 µg/mL); in experiment [2], more than 20 µM; in experiment [3] it was more than 20 µM.
With `COC(=O)c1ccc(CNCc2c3c(O)c4c(O)c(C)c5c(c4c2O)C(=O)[C@@](C)(O/C=C/[C@H](OC)[C@@H](C)[C@@H](OC(C)=O)[C@H](C)[C@H](O)[C@H](C)[C@@H](O)[C@@H](C)/C=C/C=C(/C)C(=O)N3)O5)cc1`, the MIC90 in experiment [1] was more than 20 µM; in experiment [2], more than 20 µM; in experiment [3] it was 7.7 µM (≈ 6.74 µg/mL).
`CO[C@H]1/C=C/O[C@@]2(C)Oc3c(C)c(O)c4c(O)c(c(CNCCc5c[nH]c6ccccc56)c(O)c4c3C2=O)NC(=O)/C(C)=C\C=C\[C@H](C)[C@H](O)[C@@H](C)[C@@H](O)[C@@H](C)[C@H](OC(C)=O)[C@@H]1C`: the MIC90 was more than 20 µM in experiment [1], more than 20 µM in experiment [2] and 3.1 µM (≈ 2.7 µg/mL) in experiment [3].
Consider `CO[C@H]1/C=C/O[C@@]2(C)Oc3c(C)c(O)c4c(O)c(c(CNCCc5ccc(O)cc5)c(O)c4c3C2=O)NC(=O)/C(C)=C\C=C\[C@H](C)[C@H](O)[C@@H](C)[C@@H](O)[C@@H](C)[C@H](OC(C)=O)[C@@H]1C`, for which the values for the MIC90 in experiment [1], in experiment [2] and in experiment [3] were more than 20 µM, more than 20 µM and 5.8 µM (≈ 4.91 µg/mL), respectively.
As to `NNC(=O)c1ccncc1` [ISONIAZID], the MIC90 in experiment [1] is 0.62 µM (≈ 0.085 µg/mL); in experiment [2] it was 0.55 µM (≈ 0.0754 µg/mL); in experiment [3], 0.29 µM (≈ 0.0398 µg/mL).
In the same order, the values of `CO[C@H]1/C=C/O[C@@]2(C)Oc3c(C)c(O)c4c(O)c(c(/C=N/N5CCN(C)CC5)c(O)c4c3C2=O)NC(=O)/C(C)=C\C=C\[C@H](C)[C@H](O)[C@@H](C)[C@@H](O)[C@@H](C)[C@H](OC(C)=O)[C@@H]1C` [RIFAMPIN] are more than 8 µM, more than 8 µM and more than 8 µM.

Usually MIC90 stands for an inhibitory concentration at the 90% level, which refers to growth in some studies and to a panel of isolates in others.
